Source: ChEMBL document CHEMBL5096173, “Anti-SARS-CoV-2 Activity of Andrographis paniculata Extract and Its Major Component Andrographolide in Human Lung Epithelial Cells and Cytotoxicity Evaluation in Major Organ Cell Representatives” (J Nat Prod, 2021)
pIC50: −log10 of the molar value.

Tests used:
SARS-CoV-2 [1] = experiment: Antiviral activity against SARS CoV-2 (01/human/Jan2020/Thailand) infected in human Calu-3 cells for 2 hrs assessed as inhibition of viral replication measured after 48 hrs post infection by IFA assay; format: functional, organism-based; conditions: for pIC50: Severe acute respiratory syndrome coronavirus 2, (01/human/Jan2020/Thailand)
SARS-CoV-2 [2] = experiment: Antiviral activity against SARS CoV-2 (01/human/Jan2020/Thailand) infected in human Calu-3 cells for 2 hrs assessed as inhibition of viral replication measured after 48 hrs post infection by plague assay; format: functional, organism-based; conditions: Severe acute respiratory syndrome coronavirus 2, (01/human/Jan2020/Thailand)
SARS-CoV-2 [3] = experiment: Antiviral activity against SARS CoV-2 (01/human/Jan2020/Thailand) infected in African green monkey Vero E6 cells for 2 hrs assessed as inhibition of viral replication measured after 48 hrs post infection by IFA assay; format: functional, organism-based; conditions: Severe acute respiratory syndrome coronavirus 2, (01/human/Jan2020/Thailand), Vero C1008
SARS-CoV-2 [4] = experiment: Antiviral activity against SARS CoV-2 (01/human/Jan2020/Thailand) infected in African green monkey Vero E6 cells assessed as inhibition of viral replication pre-infected with cells for 2 hrs followed by compound addition and measured after 48 hrs post infection by plague assay; format: functional, organism-based; conditions: Severe acute respiratory syndrome coronavirus 2, (01/human/Jan2020/Thailand), Vero C1008
SARS-CoV-2 [5] = experiment: Antiviral activity against SARS CoV-2 (01/human/Jan2020/Thailand) infected in human Calu-3 cells for 2 hrs assessed as reduction in extracellular viral RNA measured after 48 hrs post infection by qRT-PCR analysis; format: functional, organism-based; conditions: Severe acute respiratory syndrome coronavirus 2, dose 0.1-100 µg/ml, DDE = dose-dependent effect
HepG2 = experiment: Cytotoxicity against human HepG2 cells assessed as reduction in cell viability incubated for 48 hrs by MTT assay; format: functional
Summary of the method: (§1)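 Cells plated at 5×10^4/well and exposed 48 h to 0–100 µM (or extract 0–100 µg/mL). MTT added at 0.5 mg/mL final for 4 h at 37 °C, formazan dissolved in DMSO, absorbance read at 570 nm. Data normalised to solvent control and CC50 fitted.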

[6] = Cytotoxicity against human imHC cells assessed as reduction in cell viability incubated for 48 hrs by MTT assay; format: toxicity, cell-based; summary of the method: as §1
HK-2 = experiment: Cytotoxicity against human HK-2 cells assessed as reduction in cell viability incubated for 48 hrs by MTT assay; format: toxicity, cell-based; conditions: hk-2, 48 h; summary of the method: as §1
Caco-2 = experiment: Cytotoxicity against human Caco-2 cells assessed as reduction in cell viability incubated for 48 hrs by MTT assay; format: functional; summary of the method: as §1
Calu-3 = experiment: Cytotoxicity against human Calu-3 cells assessed as reduction in cell viability incubated for 48 hrs by MTT assay; format: functional; summary of the method: as §1
SH-SY5Y = experiment: Cytotoxicity against human SH-SY5Y cells assessed as reduction in cell viability incubated for 48 hrs by MTT assay; format: functional; summary of the method: as §1
[7] = Selectivity index, ratio of CC50 for human HepG2 to IC50 for SARS CoV-2 (01/human/Jan2020/Thailand) infected in African green monkey Vero E6 cells; format: toxicity; conditions: read-out: Ratio CC50/IC50
[8] = Selectivity index, ratio of CC50 for human imHC to IC50 for SARS CoV-2 (01/human/Jan2020/Thailand) infected in African green monkey Vero E6 cells; format: toxicity; conditions: read-out: Ratio CC50/IC50
[9] = Selectivity index, ratio of CC50 for human HK-2 to IC50 for SARS CoV-2 (01/human/Jan2020/Thailand) infected in African green monkey Vero E6 cells; format: toxicity; conditions: HK-2 cells, read-out: Ratio CC50/IC50
[10] = Selectivity index, ratio of CC50 for human Caco-2 to IC50 for SARS CoV-2 (01/human/Jan2020/Thailand) infected in African green monkey Vero E6 cells; format: toxicity; conditions: Caco-2 cells, read-out: Ratio CC50/IC50
[11] = Selectivity index, ratio of CC50 for human Calu-3 to IC50 for SARS CoV-2 (01/human/Jan2020/Thailand) infected in African green monkey Vero E6 cells; format: toxicity; conditions: Calu-3 cells, read-out: Ratio CC50/IC50
[12] = Selectivity index, ratio of CC50 for human SH-SY5Y to IC50 for SARS CoV-2 (01/human/Jan2020/Thailand) infected in African green monkey Vero E6 cells; format: toxicity; conditions: read-out: Ratio CC50/IC50
[13] = biological target: Replicase polyprotein 1ab (Severe acute respiratory syndrome coronavirus 2, UniProt P0DTD1); experiment: Inhibition of C-terminal His 6 tagged SARS CoV-2 main protease transfected in Escherichia coli BL21 (DE3); parameters: species or system Severe acute respiratory syndrome-related coronavirus
SARS-CoV-2 [14] = experiment: Antiviral activity against SARS CoV-2 (01/human/Jan2020/Thailand) infected in African green monkey Vero E6 cells for assessed as inhibition of viral replication preincubated for 1 hr followed by viral adsorption for 2 hrs and measured after 48 hrs by hoechst staining based analysis; format: functional, organism-based; conditions: Severe acute respiratory syndrome coronavirus 2, (01/human/Jan2020/Thailand), Vero C1008

O=C(Nc1ccc([N+](=O)[O-])cc1Cl)c1cc(Cl)ccc1O [NICLOSAMIDE]
pIC50 (SARS-CoV-2 [1]): 6.05

C=C1CC[C@@H]2[C@](C)(CO)[C@H](O)CC[C@@]2(C)[C@@H]1C/C=C1/C(=O)OC[C@H]1O [ANDROGRAPHOLIDE]
pIC50 (SARS-CoV-2 [1]): 5.77
Activity (SARS-CoV-2 [1]; Severe acute respiratory syndrome coronavirus 2, dose 0.1-100 µg/ml, DDE = dose-dependent effect): Dde
pIC50 (SARS-CoV-2 [2]): 7.47
pIC50 (SARS-CoV-2 [3]): 5.18
pIC50 (SARS-CoV-2 [4]): 6.55
Activity (SARS-CoV-2 [5]): Dde
Activity (HepG2): 81.52 µM
Activity [6]: 44.55 µM
Activity (HK-2): 34.11 µM
Activity (Caco-2): 52.3 µM
Activity (Calu-3): 58.03 µM
Activity (SH-SY5Y): 13.19 µM
selectivity ratio [7]: 2400
selectivity ratio [8]: 1310
selectivity ratio [9]: 1000
selectivity ratio [10]: 1540
selectivity ratio [11]: 1710
selectivity ratio [12]: 388
pIC50 [13]: 4.82
pIC50 (SARS-CoV-2 [14]): 4.72

CCC(CC)COC(=O)[C@H](C)N[P@](=O)(OC[C@H]1O[C@@](C#N)(c2ccc3c(N)ncnn23)[C@H](O)[C@@H]1O)Oc1ccccc1 [REMDESIVIR]
pIC50 (SARS-CoV-2 [1]): 7.37
pIC50 (SARS-CoV-2 [2]): 7.07
pIC50 (SARS-CoV-2 [3]): 5.57
pIC50 (SARS-CoV-2 [4]): 5.58

CCN(CCO)CCCC(C)Nc1ccnc2cc(Cl)ccc12 (stereo unspecified) [HYDROXYCHLOROQUINE]
pIC50 (SARS-CoV-2 [1]): < 4.30
